Measurements taken from ChEMBL document CHEMBL4613269, “2-((4-Arylpiperazin-1-yl)methyl)benzonitrile Derivatives as Orally Available Inhibitors of Hepatitis C Virus with a Novel Mechanism of Action” (J Med Chem, 2020).
Calls of active or inactive are those of the source. The rule behind the calls is not given here.

Experiments:
Hepatitis C virus [1] = test: Antiviral activity against HCV genotype 1b pseudoparticle infected in human Huh7.5 cells assessed as reduction in viral replication at 2 to 4 uM; assay type: functional, organism-based; details: Hepacivirus hominis, subtype 1b
How it was run: (§1)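 Genotype 1b or 2a HCV pseudoparticles made by co-transfecting HEK 293T cells with envelope and luciferase-reporter HIV plasmids; input standardized by luciferase. Huh7.5 cells co-incubated with compound and HCVpp for 4 h at 37°C, washed, then luciferase read at 72 h.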

Hepatitis C virus [2] = test: Antiviral activity against HCV genotype 2a pseudoparticle infected in human Huh7.5 cells assessed as reduction in viral replication at 2 to 4 uM; assay type: functional, organism-based; details: Hepacivirus hominis, subtype 2a; how it was run: as §1
Influenza A virus = test: Antiviral activity against influenza A virus H3N2/95-359 infected in MDCK cells assessed as reduction in virus-induced cytopathic effect incubated for 48 hrs by Reed-Muench method; assay type: functional, organism-based; details: H3N2/95-359, MDCK
[3] = Cytotoxicity in MDCK cells assessed as reduction in cell viability; assay type: cell-based, Canis lupus familiaris; details: dog
[4] = Selectivity index, ratio of CC50 for cytotoxicity in MDCK cells to EC50 for Antiviral activity against influenza A virus H3N2/95-359 infected in MDCK cells; assay type: toxicity, cell-based; details: dog, read-out: Ratio CC50/EC50
[5] = Cytotoxicity in human Huh7.5 cells assessed as reduction in cell viability incubated for 96 hrs by MTT assay; assay type: cell-based
How it was run: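 Huh7.5 cells seeded 24 h before compound addition. Viability read by MTT at 96 h. Eight-step 1:5 serial dilutions in triplicate; CC50 by Reed & Muench; three independent experiments.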

Hepatitis C virus [6] = test: Antiviral activity against HCV J6/JFH/JC1 infected in human Huh7.5 cells incubated for 72 hrs by In-Cell Western assay; assay type: functional, organism-based, Hepacivirus hominis; details: J6/JFH/JC1, Huh7.5, 72 h
How it was run: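 Huh7.5 cells infected with HCVcc (MOI 0.1) and treated with compound at the same time for 72 h. Cells fixed with PFA, permeabilized, then stained for HCV Core and GAPDH with IR-dye secondaries. Core signal normalized to GAPDH. Eight-step 1:5 dilutions in triplicate; EC50 by Reed & Muench; mean of three experiments.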

[7] = Selectivity index, ratio of CC50 for cytotoxicity in human Huh7.5 cells assessed as reduction in cell viability incubated for 96 hrs by MTT assay to EC50 for antiviral activity against HCV J6/JFH/JC1 infected in human Huh7.5 cells incubated for 72 hrs by In-Cell Western assay; assay type: toxicity, cell-based; details: read-out: Ratio CC50/EC50
How it was run: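 HCVcc (MOI=0.1) infected Huh7.5 cells co-treated with eight-step 1:5 serial dilutions, triplicate wells. After 72 h, fixed, permeabilized, and stained for HCV Core and GAPDH with IR-dye secondaries. Core normalized to GAPDH. CC50 came from MTT at 96 h in uninfected Huh7.5 cells. EC50/CC50 were derived by Reed & Muench, mean ± SD of three independent experiments.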

Hepatitis C virus [8] = test: Antiviral activity against HCV GS4.3 infected in human Huh7.5 cells assessed as reduction in viral NS3 protein levels at 1 uM incubated for 72 hrs by Western blot assay; assay type: functional, organism-based; details: Hepacivirus hominis
Hepatitis C virus [9] = test: Antiviral activity against HCV GS4.3 infected in human Huh7.5 cells assessed as reduction in viral replication at 0.3125 to 5 uM simultaneously treated with viral infection for 4 hrs and measured after 72 hrs by In-Cell Western assay; assay type: functional, organism-based; details: Hepacivirus hominis
How it was run: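 Huh7.5 cells infected with HCV while incubated with compound, either for 4 h across a concentration series or at 1.0 µM for varied times down to 15 min. Supernatant then replaced with fresh medium. Intracellular Core protein measured by In-Cell Western at 72 h.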

Hepatitis C virus [10] = test: Antiviral activity against HCV genotype 1b pseudoparticle infected in human Huh7.5 cells assessed as reduction in viral replication at 10 uM; assay type: functional, organism-based; details: Hepacivirus hominis, subtype 1b; how it was run: as §1
Hepatitis C virus [11] = test: Antiviral activity against HCV genotype 2a pseudoparticle infected in human Huh7.5 cells assessed as reduction in viral replication at 10 uM; assay type: functional, organism-based; details: Hepacivirus hominis, subtype 2a; how it was run: as §1
Hepatitis C virus [12] = test: Antiviral activity against wild type HCV by qRT-PCR analysis based by Reed-Muench method; assay type: functional, organism-based, Hepacivirus hominis
How it was run: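 Huh7.5 cells seeded 24 h, then infected with wild-type (or mutant) HCV with compound added at the same time. Incubated 72 h. Intracellular HCV RNA measured by qRT-PCR, 2^-ΔCt method, normalized to GAPDH. Eight-step 1:5 serial dilutions in triplicate; EC50 by Reed & Muench; three independent experiments.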

Hepatitis C virus [13] = test: Antiviral activity against HCV expressing NS3 A156T mutant by qRT-PCR analysis based by Reed-Muench method; assay type: functional, organism-based, Hepacivirus hominis
How it was run: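 Huh7.5 cells seeded at 3×10^4/cm², infected 24 h later with wild-type or mutant HCV stock while compound or solvent was added at the same time. Intracellular HCV RNA measured by qRT-PCR at 72 h, normalised to GAPDH, 2^-ΔCT method. EC50 by Reed & Muench from eight-step 1:5 serial dilutions, triplicate wells.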

SMILES: Cc1nc(Nc2ncc(C(=O)Nc3c(C)cccc3Cl)s2)cc(N2CCN(CCO)CC2)n1
- Activity (Hepatitis C virus [1]): Active
- Activity (Hepatitis C virus [2]): Active

SMILES: CCOC(=O)C1=C[C@@H](OC(CC)CC)[C@H](NC(C)=O)[C@@H](N)C1 [OSELTAMIVIR]
- EC50 (Influenza A virus): 2140 nM
- CC50 [3]: > 640000 nM
- selectivity ratio [4]: > 299

SMILES: CCC[C@H](NC(=O)[C@@H]1[C@H]2CCC[C@H]2CN1C(=O)[C@@H](NC(=O)[C@@H](NC(=O)c1cnccn1)C1CCCCC1)C(C)(C)C)C(=O)C(=O)NC1CC1 [TELAPREVIR]
- CC50 at 96 h [5]: 55000 nM
- EC50 (Hepatitis C virus [6]): 146 nM
- selectivity ratio [7]: 377
- Activity (Hepatitis C virus [8]): Active
- Activity (Hepatitis C virus [9]): inactive
- Activity (Hepatitis C virus [10]): inactive
- Activity (Hepatitis C virus [11]): inactive
- EC50 (Hepatitis C virus [12]): 7.8 nM
- EC50 (Hepatitis C virus [13]): 1210 nM
